Among the data in ChEMBL document CHEMBL1932980, “Structure-activity relationships of 2-amino-3-aroyl-4-[(4-arylpiperazin-1-yl)methyl]thiophenes. Part 2: Probing the influence of diverse substituents at the phenyl of the arylpiperazine moiety on allosteric enhancer activity at the A₁ adenosine receptor” (Bioorg Med Chem, 2012) are inhibition, Activity and fold change (FC) values, retold here.

Test [1] concerns the target Adenosine receptor A2a (Homo sapiens) (UniProt P29274). Briefly: Displacement of [3H]ZM241385 from recombinant human A2A adenosine receptor expressed in CHO cells at 10 uM after 60 mins by scintillation counting. It counts as cell-based. The procedure, abridged: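 Membranes from hA2ACHO cells incubated with 1 nM [3H]ZM 241385 in 50 mM Tris–HCl, 10 mM MgCl2, pH 7.4 at 4 °C for 60 min. Compound added from a 100-fold DMSO stock, 1% DMSO final, also in controls. Separated by GF/B filtration and counted by scintillation. Result given as % of control specific binding.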
For orientation: Loss of bound radioactivity is the signal in a displacement assay; it reports binding, not function.

Test [2] addresses T1, Adenosine receptor A1 (Homo sapiens) (UniProt P30542).
T1 sequence (whole entry): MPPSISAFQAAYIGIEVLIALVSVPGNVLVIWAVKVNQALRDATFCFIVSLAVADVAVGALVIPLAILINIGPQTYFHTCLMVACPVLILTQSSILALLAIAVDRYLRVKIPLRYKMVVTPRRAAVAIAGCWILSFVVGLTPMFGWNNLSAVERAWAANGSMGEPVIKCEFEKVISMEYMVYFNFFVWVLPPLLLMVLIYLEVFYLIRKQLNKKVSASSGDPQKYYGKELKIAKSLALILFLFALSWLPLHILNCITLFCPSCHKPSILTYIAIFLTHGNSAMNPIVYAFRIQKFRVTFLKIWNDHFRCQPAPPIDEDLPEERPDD
As to the kind of experiment: Allosteric enhancer activity at recombinant human A1 adenosine receptor expressed in CHO cells assessed as change in forskolin-induced cAMP production at 0.1 uM after 6 mins by radioimmunoassay. Format: functional, cell-based. The procedure, abridged:
(§1)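 hA1CHO cells (about 8000 fmol/mg protein) thawed from low-passage stocks, grown in Ham's F-12 with 10% FBS and G-418, then plated 48 h. Test compound at 0.01, 0.1, 1 or 10 µM with CPA (0.05–0.1 nM) for 6 min at 36 °C. Stopped with HCl (final 50 mM). cAMP in acidified extracts measured by radioimmunoassay. Reference enhancer run in each experiment. Four experiments per concentration.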
In general terms: Cyclic AMP is a second messenger, typically raised through Gs and lowered through Gi signalling.

In test [3] the target is T1, Adenosine receptor A1 (Homo sapiens). As to the kind of experiment: Displacement of [3H]DPCPX from recombinant human A1 adenosine receptor expressed in CHO cells at 10 uM after 120 mins by scintillation counting. It counts as cell-based. The procedure, abridged:
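Membranes from hA1CHO cells incubated with 1 nM [3H]DPCPX in 50 mM Tris–HCl pH 7.4 at 25 °C for 120 min. Compound added from a 100-fold DMSO stock, so 1% DMSO final, also present in controls. Bound ligand separated on GF/B filters and counted by scintillation. Result given as % of control specific binding.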

For test [4] the target is unchanged. Briefly: Allosteric enhancer activity at recombinant human A1 adenosine receptor expressed in CHO cells assessed as change in forskolin-induced cAMP production at 1 uM after 6 mins by radioimmunoassay. Format: functional, cell-based. The procedure, abridged: as §1
The target is the same in test [5]. Briefly: Binding affinity to recombinant human A1 adenosine receptor allosteric site expressed in CHO cells assessed as potentiation of CCPA-induced [3H]DPCPX displacement at 10 uM after 90 mins relative to control. Format: cell-based. Summed up:
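Competition of CCPA (0.01 nM–1 µM) against 1 nM [3H]DPCPX on hA1CHO membranes, run in triplicate, 90 min at 25 °C, in 50 mM Tris–HCl pH 7.4, with or without test compound at 10 µM. Nonspecific binding taken with 1 µM DPCPX. Ki by Cheng–Prusoff. Shift = Ki(CCPA)/Ki(CCPA + 10 µM compound).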

Test [6] shares this target. As to the kind of experiment: Allosteric enhancer activity at recombinant human A1 adenosine receptor expressed in CHO cells assessed as change in forskolin-induced cAMP production at 10 uM after 6 mins by radioimmunoassay. It counts as functional, cell-based. The procedure, abridged:
as §1

The target is the same in test [7]. Briefly: Binding affinity to recombinant human A1 adenosine receptor allosteric site expressed in CHO cells assessed as [3H]CCPA Bmax shift at 10 uM after 90 mins relative to control. It counts as cell-based. Summed up:
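Saturation binding of [3H]CCPA (0.05–20 nM) to hA1CHO membranes. Membranes pretreated with adenosine deaminase 3 UI/mL for 30 min at 37 °C. Run in triplicate, 90 min at 25 °C, in 50 mM Tris–HCl pH 7.4, with or without test compound at final 10 µM. Nonspecific binding taken with 1 µM R-PIA. Bmax fitted by LIGAND. Shift is the fold of Bmax increase over control.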

In test [8] the target is T2, Adenosine receptor A3 (Homo sapiens) (UniProt P0DMS8).
T2 sequence (whole entry): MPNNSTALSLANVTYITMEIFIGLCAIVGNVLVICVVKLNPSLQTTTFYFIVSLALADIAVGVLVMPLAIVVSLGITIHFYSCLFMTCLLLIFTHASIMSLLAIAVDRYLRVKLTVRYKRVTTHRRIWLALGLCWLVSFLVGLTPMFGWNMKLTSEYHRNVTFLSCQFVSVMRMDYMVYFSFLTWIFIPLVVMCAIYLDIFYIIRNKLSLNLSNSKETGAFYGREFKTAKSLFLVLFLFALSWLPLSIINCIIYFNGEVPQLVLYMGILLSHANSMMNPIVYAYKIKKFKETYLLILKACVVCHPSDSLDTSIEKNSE
As to the kind of experiment: Displacement of [3H]MRE3008F20 from recombinant human A3 adenosine receptor expressed in CHO cells at 10 uM after 120 mins by scintillation counting. Format: cell-based. The procedure, abridged: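 Membranes from hA3CHO cells incubated with 2 nM [3H]MRE 3008F20 in 50 mM Tris–HCl, 10 mM MgCl2, 1 mM EDTA, pH 7.4 at 4 °C for 120 min. Compound added from a 100-fold DMSO stock, 1% DMSO final, also in controls. Separated by GF/B filtration and counted by scintillation. Result given as % of control specific binding.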

Test [9] addresses T1, Adenosine receptor A1 (Homo sapiens). Briefly: Allosteric enhancer activity at recombinant human A1 adenosine receptor expressed in CHO cells assessed as change in forskolin-induced cAMP production at 0.01 uM after 6 mins by radioimmunoassay. Format: functional, cell-based. Summed up: as §1
Test [10] has the same target. Briefly: Binding affinity to recombinant human A1 adenosine receptor allosteric site expressed in CHO cells assessed as [3H]DPCPX Bmax shift at 10 uM after 90 mins relative to control. Format: cell-based. The procedure, abridged:
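Saturation binding of [3H]DPCPX (0.05–20 nM) to hA1CHO membranes, run in triplicate, 90 min at 25 °C, in 50 mM Tris–HCl pH 7.4, with or without test compound at final 10 µM. Nonspecific binding taken with 1 µM DPCPX. KD and Bmax fitted by LIGAND. Shift is the fold of Bmax increase over control.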

Molecules are shown by their SMILES.

Chain of Adenosine receptor A2a (Homo sapiens) (P29274 whole entry): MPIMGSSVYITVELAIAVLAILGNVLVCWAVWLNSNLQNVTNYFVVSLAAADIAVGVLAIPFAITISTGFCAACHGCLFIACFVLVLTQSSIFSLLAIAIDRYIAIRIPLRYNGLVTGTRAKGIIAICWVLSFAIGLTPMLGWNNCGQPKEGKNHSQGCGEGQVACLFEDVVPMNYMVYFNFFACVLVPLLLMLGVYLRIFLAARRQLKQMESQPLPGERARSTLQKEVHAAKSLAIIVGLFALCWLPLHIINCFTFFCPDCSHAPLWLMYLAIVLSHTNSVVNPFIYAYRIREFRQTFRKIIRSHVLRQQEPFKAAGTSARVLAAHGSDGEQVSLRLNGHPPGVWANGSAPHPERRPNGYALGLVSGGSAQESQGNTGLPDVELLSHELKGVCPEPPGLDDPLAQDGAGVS

Broadly, the inhibition is the relative decrease from the control value, in per cent. As for `Nc1scc(CN2CCN(c3ccc(F)cc3F)CC2)c1C(=O)c1ccc(Cl)cc1`, the inhibition is 0% in test [1], 1% in test [3] and 0% in test [8]. Besides, the Activity in [2] is -17%; in test [4] it was -66%; in test [6], -82%; in test [9] it was 0%. In addition, the figures for the fold change (FC) in test [5], in test [7] and in test [10] were 4.8, 6.1 and 1, respectively.
Take `Nc1scc(CN2CCN(c3ccc(F)c(F)c3)CC2)c1C(=O)c1ccc(Cl)cc1`: the inhibition amounted to 0% in test [1], 0% in [3] and 1% in test [8]. Further, the Activity in test [2] is -34%; in [4] it was -78%; in test [6], -87%; in test [9], -3.2%. Also, the fold change (FC) in test [5] stood at 5.5; in [7] it was 7.2; in test [10], 1.1.
Take `Nc1scc(CN2CCN(C3CCCC3)CC2)c1C(=O)c1ccc(Cl)cc1`: the inhibition amounted to 3% in test [1], 0% in [3] and 3% in test [8]. The Activity in test [2] was 2.1%; in [4], 10%; in [6] it was -30%; in test [9], 9.1%. The figures for the fold change (FC) in test [5], in test [7] and in test [10] were 1.3, 1.1 and 0.9, respectively.
In the case of `Nc1scc(CN2CCN(c3ccccc3F)CC2)c1C(=O)c1ccc(Cl)cc1`, the inhibition in [1] came to 0%; in test [3] it was 4%; in test [8], 0%. Further, the Activity is -1% in [2], -9.2% in test [4], -15% in test [6] and 2.1% in test [9]. The fold change (FC) in [5] was 1.4; in test [7] it was 1.1; in [10], 1.
As for `Nc1scc(CN2CCN(c3ccc(Cl)c(C(F)(F)F)c3)CC2)c1C(=O)c1ccc(Cl)cc1`, the inhibition worked out at 0% in test [1], 0% in [3] and 3% in test [8]. Besides, the Activity in [2] is -12%; in [4], -47%; in [6], -60%; in test [9], -2.5%. The fold change (FC) in test [5] came out at 4.5; in test [7], 5.7; in [10] it was 1.
Turning to `Nc1scc(CN2CCN(c3cccnc3)CC2)c1C(=O)c1ccc(Cl)cc1`, the inhibition in test [1], in [3] and in test [8] was 0% throughout. In addition, the Activity was 3.4% in [2], -2.7% in test [4], -23% in test [6] and 3.2% in [9]. Further, the results for the fold change (FC) in [5], in test [7] and in [10] were 1.4, 1.3 and 0.9, respectively.
For `Nc1scc(CN2CCN(c3ccc(Cl)cc3F)CC2)c1C(=O)c1ccc(Cl)cc1`, the inhibition in test [1] came to 0%; in test [3], 0%; in test [8], 1%. Besides, the Activity was -9.4% in [2], -57% in test [4], -81% in test [6] and -9.2% in test [9]. Besides, the fold change (FC) in test [5] is 4.3; in test [7], 5.3; in test [10], 1.
With `Nc1scc(CN2CCN(c3cccc(Cl)c3)CC2)c1C(=O)c1ccc(Cl)cc1`, the inhibition in test [1] was found to be 0%; in test [3], 0%; in test [8] it was 1%. Further, the Activity was -20% in test [2], -59% in [4], -77% in [6] and -3.1% in test [9]. Moreover, the fold change (FC) in test [5] amounted to 3.7; in test [7], 4.4; in [10] it was 1.
